Reference: paper PMC6815263 (European journal of medicinal chemistry, 2019)

The molecules below were run against mu-opioid receptor (MOR) (Homo sapiens, UniProt P35372) (assay: MOR binding competition assay with [3H]DAMGO). Conditions: MOR binding Ki relative to morphine.
Sequence of mu-opioid receptor (MOR) (P35372 whole entry, species assumed): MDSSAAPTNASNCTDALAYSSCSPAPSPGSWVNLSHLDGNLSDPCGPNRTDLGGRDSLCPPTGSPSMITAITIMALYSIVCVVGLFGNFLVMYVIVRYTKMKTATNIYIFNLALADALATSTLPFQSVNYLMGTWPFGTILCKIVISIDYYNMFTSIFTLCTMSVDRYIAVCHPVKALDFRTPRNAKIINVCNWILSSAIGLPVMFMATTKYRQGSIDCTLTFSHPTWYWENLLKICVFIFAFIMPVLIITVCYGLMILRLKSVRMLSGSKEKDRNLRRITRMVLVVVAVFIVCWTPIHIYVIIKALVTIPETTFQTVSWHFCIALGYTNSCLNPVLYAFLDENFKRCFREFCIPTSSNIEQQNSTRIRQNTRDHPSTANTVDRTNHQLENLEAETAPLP
In the case of CN(C)C1(Cc2ccccc2)CCN(c2cc(C(F)(F)F)ccc2CNC(=O)Nc2cccc3ncccc23)CC1 [compound 49, 1-(2-(4-Benzyl-4-(dimethylamino)piperidin-1-yl)-4-(trifluoromethyl)benzyl)-3-(quinolin-5-yl)urea], the “fold less potent than morphine (MOR Ki)” value is reported as 5 fold.

The molecules below were run against human TRPV1 (Homo sapiens, UniProt Q8NER1) (assay: 45Ca2+ uptake assay, antagonism of capsaicin). Conditions: not given.
Sequence of human TRPV1 (Q8NER1 whole entry): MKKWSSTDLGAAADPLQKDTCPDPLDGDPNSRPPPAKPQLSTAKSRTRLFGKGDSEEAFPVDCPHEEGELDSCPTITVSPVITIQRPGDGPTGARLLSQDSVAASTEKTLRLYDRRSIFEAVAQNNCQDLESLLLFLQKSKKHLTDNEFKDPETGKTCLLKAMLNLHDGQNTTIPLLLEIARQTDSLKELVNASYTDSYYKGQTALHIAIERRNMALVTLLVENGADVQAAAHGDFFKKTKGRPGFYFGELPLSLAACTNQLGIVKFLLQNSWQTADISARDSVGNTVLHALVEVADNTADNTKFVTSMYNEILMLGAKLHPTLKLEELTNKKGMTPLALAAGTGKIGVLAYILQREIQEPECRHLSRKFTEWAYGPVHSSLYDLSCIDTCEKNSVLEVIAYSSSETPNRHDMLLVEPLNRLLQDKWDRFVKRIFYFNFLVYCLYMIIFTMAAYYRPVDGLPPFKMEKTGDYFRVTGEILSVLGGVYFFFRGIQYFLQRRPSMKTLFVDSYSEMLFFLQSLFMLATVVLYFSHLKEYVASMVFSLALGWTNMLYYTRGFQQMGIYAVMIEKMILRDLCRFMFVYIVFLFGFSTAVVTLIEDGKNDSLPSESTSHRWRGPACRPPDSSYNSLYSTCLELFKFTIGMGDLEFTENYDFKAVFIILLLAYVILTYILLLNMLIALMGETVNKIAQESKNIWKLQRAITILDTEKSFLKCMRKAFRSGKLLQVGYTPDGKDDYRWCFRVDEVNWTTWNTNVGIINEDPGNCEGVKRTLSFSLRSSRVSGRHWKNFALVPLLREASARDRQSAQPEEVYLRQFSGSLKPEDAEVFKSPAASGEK
Assay type: cell-based
With CC1CCN(c2nc(C(F)(F)F)ccc2CNC(=O)[C@@H](C)c2ccc(NS(C)(=O)=O)c(F)c2)CC1 [compound 1, reference compound] the Ki was 2.22 nM.
With CC(C(=O)NCc1ccc(C(F)(F)F)cc1N1CCC(Cc2ccccc2)(N(C)C)CC1)c1ccc(NS(C)(=O)=O)c(F)c1 (centres unmarked) [compound 11, N-(2-(4-Benzyl-4-(dimethylamino)piperidin-1-yl)-4-(trifluoromethyl)benzyl)-2-(3-fluoro-4-(methylsulfonamido)phenyl)propanamide] the Ki was 8.2 nM.
CN(C)C1(Cc2ccccc2)CCN(c2cc(C(F)(F)F)ccc2CNC(=O)Nc2ccc(CNS(C)(=O)=O)c(F)c2)CC1 [compound 15, N-(4-(3-(2-(4-Benzyl-4-(dimethylamino)piperidin-1-yl)-4-(trifluoromethyl)benzyl)-ureido)-2-fluorobenzyl)methanesulfonamide] showed a Ki of 25 nM.
For CN(C)C1(Cc2ccccc2)CCN(c2cc(C(F)(F)F)ccc2CNC(=O)NCc2ccc(NS(C)(=O)=O)c(F)c2)CC1 [compound 17, N-(4-((3-(2-(4-Benzyl-4-(dimethylamino)piperidin-1-yl)-4-(trifluoromethyl)benzyl)-ureido)-methyl)-2-fluorophenyl)methanesulfonamide], the Ki was 85.9 nM.
CN(C)C1(Cc2ccccc2)CCN(c2cc(C(F)(F)F)ccc2CNC(=O)Nc2ccc(CO)c(F)c2)CC1 [compound 23, 1-(2-(4-Benzyl-4-(dimethylamino)piperidin-1-yl)-4-(trifluoromethyl)benzyl)-3-(3-fluoro-4-(hydroxymethyl)phenyl)urea] gave a Ki of 81 nM.
Molecule CN(C)C1(Cc2ccccc2)CCN(c2cc(C(F)(F)F)ccc2CNC(=O)Nc2ccc3c(c2)OCC3)CC1 [compound 33, 1-(2-(4-Benzyl-4-(dimethylamino)piperidin-1-yl)-4-(trifluoromethyl)benzyl)-3-(2,3-dihydrobenzofuran-6-yl)urea] has a Ki of 31.3 nM.
In the case of CN(C)C1(Cc2ccccc2)CCN(c2cc(C(F)(F)F)ccc2CNC(=O)Nc2cccc3[nH]c(=O)ccc23)CC1 [compound 35, 1-(2-(4-Benzyl-4-(dimethylamino)piperidin-1-yl)-4-(trifluoromethyl)benzyl)-3-(2-oxo-1,2-dihydroquinolin-5-yl)urea], the Ki is reported as 30.6 nM.
Molecule CN(C)C1(Cc2ccccc2)CCN(c2cc(C(F)(F)F)ccc2CNC(=O)Nc2ccc3cccnc3c2)CC1 [compound 44, 1-(2-(4-Benzyl-4-(dimethylamino)piperidin-1-yl)-4-(trifluoromethyl)benzyl)-3-(quinolin-7-yl)urea] has a Ki of 42 nM.
CN(C)C1(Cc2ccccc2)CCN(c2cc(C(F)(F)F)ccc2CNC(=O)Nc2ccc3ccncc3c2)CC1 [compound 45, 1-(2-(4-Benzyl-4-(dimethylamino)piperidin-1-yl)-4-(trifluoromethyl)benzyl)-3-(isoquinolin-7-yl)urea] gave a Ki of 56.1 nM.
With CN(C)C1(Cc2ccccc2)CCN(c2cc(C(F)(F)F)ccc2CNC(=O)Nc2ccc3cnccc3c2)CC1 [compound 46, 1-(2-(4-Benzyl-4-(dimethylamino)piperidin-1-yl)-4-(trifluoromethyl)benzyl)-3-(isoquinolin-6-yl)urea] the Ki was 156 nM.
For CN(C)C1(Cc2ccccc2)CCN(c2cc(C(F)(F)F)ccc2CNC(=O)Nc2cccc3ccncc23)CC1 [compound 47, 1-(2-(4-Benzyl-4-(dimethylamino)piperidin-1-yl)-4-(trifluoromethyl)benzyl)-3-(isoquinolin-8-yl)urea], the Ki was 18.7 nM.
For CN(C)C1(Cc2ccccc2)CCN(c2cc(C(F)(F)F)ccc2CNC(=O)Nc2cccc3cnccc23)CC1 [compound 48, 1-(2-(4-Benzyl-4-(dimethylamino)piperidin-1-yl)-4-(trifluoromethyl)benzyl)-3-(isoquinolin-5-yl)urea], the Ki was 8.8 nM.

The molecules below were run on ICR mice (assay: Formalin test). Conditions: 40 mg/kg i.p., formalin assay phase 2.
Assay type: in vivo, mouse
How it was run: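 Male ICR mice (20-25 g, groups of 6-8) were housed at 22 ± 2 °C and 50 ± 5% humidity and acclimated to the chamber for at least 5 min. Test compound was given i.p. 30 min before 20 μL of 2% formalin in 0.9% saline was injected into the dorsal right hindpaw. Licking/biting time (s) was summed per 5-min block over 30 min: early phase 0-5 min, late phase 20-30 min.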
In the case of CN(C)C1(Cc2ccccc2)CCN(c2cc(C(F)(F)F)ccc2CNC(=O)Nc2cccc3ncccc23)CC1 [compound 49, 1-(2-(4-Benzyl-4-(dimethylamino)piperidin-1-yl)-4-(trifluoromethyl)benzyl)-3-(quinolin-5-yl)urea], the “inhibition of pain behavior in phase 2” value is reported as “completely”.
